# Compound activity (PubChem)
# Shown are actives, neighbours in structure and some others; about 2.8% of the full set was active somewhere.
# EP2 modulator – modulators of human EP2 prostaglandin E2 receptor | P43116 | EP2-expressing cells, cAMP HTRF FRET, PGE2 co-stimulation | induction, % at 25 µM | 0.83% of 260,000 active | AID 940;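 active = compounds whose cAMP rise, as percent of the full-agonist control response, exceeds 60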;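 also: rat C6 glioma line stably carrying human EP2 under a CMV promoter; the protocol text gives 20 µM as final concentration; 100% = response of wells given 1 µM PGE2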
# NPY-Y2 PAM-ag – potentiates or activates human NPY-Y2 receptor | P49146 | AID 1359 | 0.45% of 220,000 active | cells expressing NPY-Y2, potentiator/agonist read-out | activation, % at 3.6 µM; in the data active = activation above about 27%;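 also: cells stimulated with NPY near EC25 plus isoproterenol at EC100; 0% = vehicle plus submaximal agonist and 100% = vehicle plus saturating agonist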
# Target sequence (P49146 whole entry, looked up): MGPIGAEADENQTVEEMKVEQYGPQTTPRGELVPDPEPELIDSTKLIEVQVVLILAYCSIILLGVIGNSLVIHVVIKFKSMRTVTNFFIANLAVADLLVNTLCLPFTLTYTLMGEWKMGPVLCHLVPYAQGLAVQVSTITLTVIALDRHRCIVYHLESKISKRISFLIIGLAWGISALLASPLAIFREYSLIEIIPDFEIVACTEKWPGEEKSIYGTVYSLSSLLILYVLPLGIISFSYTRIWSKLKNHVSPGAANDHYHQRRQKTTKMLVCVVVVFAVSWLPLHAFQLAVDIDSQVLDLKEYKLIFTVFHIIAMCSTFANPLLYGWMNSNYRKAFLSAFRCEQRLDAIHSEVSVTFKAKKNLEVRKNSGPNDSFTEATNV
# NPY Y2 blocker – blocks the human neuropeptide Y Y2 receptor | P49146 | NPY-Y2 expressing cells, antagonist mode | inhibition, % at 2.7 µM | 0.99% of 140,000 active; in the data active = inhibition above about 17%;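 also: 0% = vehicle with agonist challenge and 100% = reference antagonist with challenge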
# NPY-Y1 PAM-ag – human NPY-Y1 potentiation or agonism, primary screen; P25929; NPY-Y1 expressing cells, potentiator/agonist activation; activation, % at 3.6 µM; 0.37% of 220,000 active; AID 1304; in the data active = activation above about 33%, passing the limit was not always enough;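 also: cells stimulated with NPY at EC10 then isoproterenol at EC100; 0% = low agonist plus stimulus and 100% = saturating agonist plus stimulus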
# Target sequence (P25929 whole entry, looked up): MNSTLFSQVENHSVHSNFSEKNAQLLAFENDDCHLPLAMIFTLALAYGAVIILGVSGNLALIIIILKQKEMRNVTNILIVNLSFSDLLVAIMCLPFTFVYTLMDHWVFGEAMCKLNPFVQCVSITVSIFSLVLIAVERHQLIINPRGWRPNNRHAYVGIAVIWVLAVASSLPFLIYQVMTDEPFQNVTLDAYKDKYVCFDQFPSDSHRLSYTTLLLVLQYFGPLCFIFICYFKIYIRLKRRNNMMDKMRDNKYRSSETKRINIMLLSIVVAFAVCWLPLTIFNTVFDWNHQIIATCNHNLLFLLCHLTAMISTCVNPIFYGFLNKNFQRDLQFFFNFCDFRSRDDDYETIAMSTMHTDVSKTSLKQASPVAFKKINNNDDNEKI
# PGE2 EP2 inh – EP2 receptor (human) inhibition; inhibition, % at 25 µM; AID 1422; 0.52% of 260,000 active; C6 glioma cells expressing human EP2, cAMP TR-FRET; cells stimulated with saturating PGE2;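 active = percent inhibition above 40 after rounding to a whole number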;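 also: rat C6 glioma host cells with rolipram phosphodiesterase inhibitor present; the protocol text gives 20 µM as final concentration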
# NPY-Y1 antag – antagonists of human neuropeptide Y receptor Y1; 1% of 200,000 active; inhibition, % at 3.6 µM; P25929; HEK293-CNG Y1 cells, membrane potential fluorescence; NPY at EC95, then isoproterenol;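 active = inhibition above the campaign mean inhibition of all tested compounds plus 3 SD, cut at about 20% in these data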;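 also: 0% = DMSO wells given NPY plus isoproterenol and 100% = isoproterenol alone without NPY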
#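 Material: Y1- and CNG-channel-expressing HEK293 cells / Probe or stimulus: NPY 25 nM then isoproterenol 1 µM plus Ro 20-1724 25 µM / Doses: 3.6 µM single dose, DMSO 0.4% / Schedule: compound incubation 1 h at room temperature, readout 45 min post-stimulation / Signal: membrane potential fluorescence / Benchmarks: isoproterenol-only wells as full block versus NPY-plus-isoproterenol wells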
# NPY-Y2 confirm – confirmation of human NPY-Y2 receptor potentiators or agonists; shares compounds with NPY-Y2 PAM-ag; cell-based NPY-Y2 potentiator/agonist assay; activation, % at 3.6 µM; 20% of 450 active; AID 1539; in the data active = activation above about 33%
# NPY-Y1 counter – NPY-Y1 potentiation or agonism as NPY-Y2 counter-screen; shares compounds with NPY-Y2 PAM-ag; Y1 HEK293-CNG cells, membrane potential fluorescence; activation, % at 3.6 µM; 20% of 450 active; AID 1651; in the data active = activation above about 45%;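 also: cells stimulated with submaximal NPY then isoproterenol with phosphodiesterase inhibitor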
# NPY-Y1 agonist 2 – activates human NPY-Y1, counter-screen for NPY-Y2 potentiators; 37% of 450 active; HEK293 Y1-CNGC, membrane potential fluorescence, agonism; AID 1702; activation, % at 3.6 µM; shares compounds with NPY-Y2 PAM-ag;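 active = activation above the mean of DMSO-only control wells plus 3 SD, cut at about 18% in these data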;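 also: cells stimulated with 1 µM isoproterenol plus the PDE inhibitor Ro 20-1724; 0% = isoproterenol with DMSO and no NPY and 100% = 40 nM NPY; Y1 agonists lower the membrane potential dye signal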
# CNGC inh – blocks CNG channel activity, counter-screen for NPY-Y2 potentiators; shares compounds with NPY-Y2 PAM-ag; 32% of 450 active; HEK293-CNG parental, isoproterenol cAMP, membrane potential fluorescence; inhibition, % at 3.6 µM;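 active = inhibition above the control-well mean plus 3 SD of those wells, cut at about 22% in these data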;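 also: 0% = DMSO with isoproterenol and 100% = DMSO without isoproterenol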
# Y2 agonist ctr – activates human NPY-Y2 receptor in potentiator counter-screen; HEK293 Y2/CNGC cells, membrane potential fluorescence, agonist mode; shares compounds with NPY-Y2 PAM-ag; 56% of 450 active; activation, % at 3.6 µM;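 active = activation above the mean of solvent-only control wells plus 3 SD, cut at about 10% in these data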;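 also: cells stimulated by isoproterenol with no NPY added so direct agonism is tested; 0% = DMSO with isoproterenol alone and 100% = NPY at EC100 plus isoproterenol; agonism lowers probe fluorescence through less cAMP and CNG channel opening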
# * marks the source's active call; other numbers are inactive results; x = no result shown.
SMILES,EP2 modulator,NPY-Y2 PAM-ag,NPY Y2 blocker,NPY-Y1 PAM-ag,PGE2 EP2 inh,NPY-Y1 antag,NPY-Y2 confirm,NPY-Y1 counter,NPY-Y1 agonist 2,CNGC inh,Y2 agonist ctr
COCCNC(=O)CN1C(=O)CSc2cc(S(=O)(=O)N3CCCCCC3)ccc21,x,97*,1,-11,5,1,-2,-10,-14,0,-7
CCC(c1nnnn1Cc1ccc2c(c1)OCO2)N1CCN(C2CCCCC2)CC1 (centres undefined),8,x,x,x,13,x,x,x,x,x,x
Cc1nn(-c2ccccc2)c2sc(C(=O)NC3CC3)cc12,-10,45*,0,-6,16,0,-5,-3,4,1,0
CCC(C)(C)NC(=O)C(c1cccn1C)N(Cc1ccccc1)C(=O)Cn1nnc2ccccc21 (centres undefined),-8,61*,12,-77,10,14,-129,-200,-131,-127,-103
CCNc1nc(CC)nc2c1oc1ccccc12,-5,4,6,-13,6,9,x,x,x,x,x
Cc1ccc2oc(C(=O)N3CCN(Cc4ccccc4F)C[C@@H]3C(C)C)cc(=O)c2c1,4,x,x,x,x,x,x,x,x,x,x
CCOC(=O)Nc1nnc(-c2cccc(OC)c2)s1,6,49*,3,15,9,2,8,18,25*,-6,8
O=[N+]([O-])c1cc(C(F)(F)F)ccc1NCCNC(=S)Nc1ccc(Cl)cc1,-32,36*,-5,28,23,-10,36*,37,39*,23*,46*
Cc1c(C=O)c(C=O)c(C)n1Cc1ccccc1,11,14,4,15,16,1,x,x,x,x,x
CCCN1Cc2cccc(C(=O)N3CCN(c4ccccc4)CC3)c2C1=O,17,38*,3,4,6,2,-5,5,-15,-4,9
COCCCNC(=O)c1c[nH]c2ccc(S(=O)(=O)N3CCc4ccccc43)cc2c1=O,-38,33*,x,12,7,0,14,8,-3,1,13*
O=C1/C(=C\c2ccc(O)c(O)c2)C(c2ccccc2)=NN1c1ccccc1,-79,26*,x,21,7,-5,10,8,-1,8,7
Cc1ccc(NC(=S)N(CCCO)Cc2cc3cc(C)cc(C)c3[nH]c2=O)cc1,-81,x,x,x,9,x,x,x,x,x,x
CC(C)C(NC(=O)c1ccccc1)C(=O)OCc1cc([N+](=O)[O-])cc2c1OCOC2 (centres undefined),18,7,2,-8,2,4,x,x,x,x,x
CCC(=O)Nc1nnc(SCC(=O)c2ccc3c(c2)Cc2ccccc2-3)s1,29,0,1,-14,x,-3,x,x,x,x,x
CN(C)CCN(C(=O)/C=C/c1cccs1)c1nc2c(F)cc(F)cc2s1,25,46*,2,29,12,3,94*,117*,104*,91*,105*
COc1ccc(NC(=O)COC(=O)C2CC(=O)N(c3ccc(Cl)cc3)C2)cc1 (centres undefined),-29,x,x,x,23,x,x,x,x,x,x
O=C(CN1CCC(O)(c2ccccn2)CC1)Nc1ccc2c(c1)OCO2,-7,x,x,x,x,x,x,x,x,x,x
O=C(Nc1cccc(O)c1)C1CC(c2ccc(Cl)c(Cl)c2)=NO1 (centres undefined),-105,x,x,x,16,x,x,x,x,x,x
Cc1ccccc1C1(O)CCN(C(=O)c2cnn(-c3ccc(F)cc3)c2)CC1,-112,x,x,x,8,x,x,x,x,x,x
Cc1cc2ncn(C(=O)c3c(-c4c(Cl)cccc4Cl)noc3C)c2cc1C,37,-3,1,-7,15,0,x,x,x,x,x
Cc1ccc(N2C(SCC(=O)O)=NC(=Nc3cccc(C)c3)C23CCCC3)cc1,-6,70*,x,23,6,2,-3,0,-10,0,-8
Cc1cc(N2CCC(C(=O)Nc3ccc(F)cc3)CC2)nc(-c2ccccc2)n1,-58,7,3,-16,10,-3,x,x,x,x,x
COc1ccc(CN2C(=O)c3ccccc3C2C(=O)NCC2CCCO2)c(OC)c1 (centres undefined),3,-6,1,-13,17,5,x,x,x,x,x
Nc1ccccc1NC1CCCCC1,-19,36*,x,33,2,-3,21,34,17,26*,24*
SMILES,EP2 modulator,NPY-Y2 PAM-ag,NPY Y2 blocker,NPY-Y1 PAM-ag,PGE2 EP2 inh,NPY-Y1 antag,NPY-Y2 confirm,NPY-Y1 counter,NPY-Y1 agonist 2,CNGC inh,Y2 agonist ctr
OC(COc1ccc(-c2ccccc2)cc1)CN1CCOCC1 (centres undefined),-32,56*,x,10,4,3,-5,-11,3,2,2
O=C(C[n+]1ccc(-c2ccncc2)cc1)c1ccccc1,-23,x,x,x,16,x,x,x,x,x,x
CCC(C)(C)n1nnnc1C(c1ccc2ncccc2c1)N1CCN(c2ccc(O)cc2)CC1 (centres undefined),-7,-32,x,12,8,x,x,x,x,x,x
Cc1nn(-c2ccccc2)nc1C(=O)c1c(C)[nH]n(-c2ccccc2)c1=O,-17,65*,x,-22,5,x,-20,-13,-6,-13,-5
O=C(Cc1ccccc1Cl)N1CCC(n2nnc3cccnc32)CC1,18,x,x,x,5,x,x,x,x,x,x
NC(=O)c1c(-c2ccc(Cl)cc2Cl)csc1NC(=O)Cc1ccccc1,-9,32*,7,-56,3,16,-8,-44,-37,-17,-6
Cc1cc(C)nc(Oc2ccc(Br)cc2)n1,26,91*,x,-7,6,x,0,4,-8,1,3
CCOc1ccc(-c2nc(CCl)cs2)cc1,-25,-5,x,2,4,0,x,x,x,x,x
CN(CC1CCCO1)S(=O)(=O)c1ccc(C(=O)Nc2nc3cc4c(cc3s2)OCO4)cc1 (centres undefined),x,43*,1,13,x,0,3,-9,-23,-12,7
O=C(Nc1ccc(Cl)cc1)N1CCCN(c2ccc(C(F)(F)F)cc2[N+](=O)[O-])CC1,-21,48*,x,41,10,x,47*,76*,78*,60*,58*
Oc1ccc(-c2n[nH]c(C(F)(F)F)c2-c2ccccc2)c(O)c1,-12,53*,x,14,7,-3,17,-4,-13,4,15*
COc1cc(OC)cc(C(=O)N2CCC(C(=O)Nc3cccc(C)c3)CC2)c1,-34,x,x,x,7,x,x,x,x,x,x
